The results in this text go back to ChEMBL document CHEMBL1145129, “Design, synthesis, and anticancer properties of 4,4'-dihydroxybenzophenone-2,4-dinitrophenylhydrazone and analogues” (J Med Chem, 2003).

Values after ≈ are worked out from the molar mass of the structure shown.

Test [1] is described as follows: In vitro cytotoxicity in K 1735 M2 cell line. It counts as functional.
Test [2] is described as follows: In vitro cytotoxicity in KM 12L4 cell line. It counts as functional, cell-based. As to conditions: Homo sapiens; call rule not given here. In outline:
(§1)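 Established tumor lines kept in RPMI-1640 with 10% fetal calf serum and penicillin/streptomycin at 36 °C, 10% CO₂. Seeded 2000–3000 cells/well; hydrazone-containing medium added after 18 h, then 36 h further culture. Viable cells read by MTT absorbance at 570 nm; cytostasis (%) = (1 − A_treated/A_control) × 100.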

A further test concerns MDA-MB-435. Kind of test: In vitro cytotoxicity in MDA-MB-435 cell line. The test is classed as functional, cell-based. As to conditions: Homo sapiens. The method, boiled down:
as §1

A short description of test [3]: In vitro cytotoxicity in SN 12 PM6 cell line. Conditions: Homo sapiens. It counts as functional, cell-based. In outline:
as §1

Test [4] in a line: In vitro cytotoxicity in Human breast tumor cells. The test is classed as functional, cell-based. In outline: (§2)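 Fresh surgical human tumor specimens minced to ≤0.1 mm fragments in RPMI-1640 with 10% FBS, streptomycin and penicillin (10⁶–10⁸ cells/mL), explanted into slide flasks. Exposed 24 h at 37 °C, 5% CO₂, to test agent 0.1–20 μg/mL (≥5 doses over 3 logs), in duplicate. Washed, recultured 7–14 days, fixed, HPF cell counts vs control; IC50 (SD) from percent growth.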

Test [5] is filed under the species Homo sapiens. Kind of test: In vitro cytotoxicity against Human lung tumor cells; Not available. The test is classed as functional. The method, boiled down: as §2
The subject of test [6] is Melanoma tumor cell line. Nature of the test: In vitro cytotoxicity against Human melanoma tumor cells; Not available. The test is classed as functional, cell-based. The method, boiled down: as §2
Test [7] can be described thus: In vitro cytotoxicity in FDCP-1 cell line. As to conditions: Mus musculus, FDC-P1.
Test [8] in a line: In vitro cytotoxicity in B 16 F10 cell line. As to conditions: Mus musculus, B16-F10.
A short description of test [9]: In vitro cytotoxicity in KM 12 C cell line. The test is classed as functional. As to conditions: Homo sapiens, KM12C. In outline: as §1
The nature of test [10]: In vitro cytotoxicity in KM 12 SM cell line. It counts as functional. As to conditions: Homo sapiens, KM12. In outline:
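Established lines kept in RPMI-1640 with 10% fetal calf serum and penicillin/streptomycin at 36 °C, 10% CO₂. Cells seeded at 2000–3000 cells/well, hydrazones added at several concentrations after 18 h, and exposed a further 36 h. Viable cells read by MTT absorbance at 570 nm; cytostasis (%) = (1 − A/B)×100 against untreated control.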

Test [11] can be described thus: In vitro cytotoxicity in MDA-MB-435/lung met cell line. The test is classed as functional. As to conditions: Homo sapiens. The method, boiled down:
as §1

Test [12] has as its system Colon carcinoma cell. Nature of the test: In vitro cytotoxicity was tested in human colon tumor cells. The test is classed as functional, cell-based. The method, boiled down: as §2
For test [13], the species on record is Homo sapiens. Kind of test: In vitro cytotoxicity against Human lung tumor cells. It counts as functional. The method, boiled down:
as §2

Test [14] in a line: In vitro cytotoxicity in estrogen receptor and progesterone receptor negative Human breast tumor cells; (5+/-2, 0.2+/-0.3). It counts as functional, cell-based.
A short description of test [15]: In vitro cytotoxicity in estrogen receptor negative progesterone receptor positive Human breast tumor cells; (3+/-2, 0.4+/-0.1). It counts as functional, cell-based.
A short description of test [16]: In vitro cytotoxicity in estrogen receptor positive progesterone receptor negative Human breast tumor cells; (>5, 0.5). It counts as functional, cell-based.
Test [17] concerns Colon carcinoma cell. Nature of the test: In vitro cytotoxicity in Human colon tumor cells; (>12+/-4, >12+/-5). It counts as functional, cell-based.
Test [18] is filed under the species Homo sapiens. Nature of the test: In vitro cytotoxicity in Human ovary tumor cells; (3+/-3, 4.2+/-4). The test is classed as functional. Conditions: Female gonad.
The species named for test [19] is Homo sapiens. Kind of test: In vitro cytotoxicity in Human lung tumor cells; (5+/-5, 6+/-5). It counts as functional.
The test system of test [20] is Melanoma tumor cell line. Kind of test: In vitro cytotoxicity in Human melanoma tumor cells; (5+/-4, >10). It counts as functional, cell-based.
Test [21] has as its system breast cancer cells (Homo sapiens). Kind of test: In vitro cytotoxicity in estrogen receptor and progesterone receptor positive Human breast tumor cells; (2.5+/-0.9, 0.5+/-1).

In the case of `COc1ccc2c(=NNc3ccc([N+](=O)[O-])cc3[N+](=O)[O-])c3ccc(OC)cc3oc2c1`, the IC50 is 0.64 µg/mL (≈ 1.47 µM) in [1]; 1.57 µg/mL (≈ 3.6 µM) in test [2]; 0.41 µg/mL (≈ 0.94 µM) with MDA-MB-435; 0.62 µg/mL (≈ 1.42 µM) in test [3]; above 5 µg/mL in test [4]; “Not Active” in the test listed under Homo sapiens [5]. Moreover, the results for the IC50 result (in the test with Melanoma tumor cell line [6]; in test [7]; in [8]) were “Not Active”, 0.95 µg/mL (≈ 2.18 µM) and 0.44 µg/mL (≈ 1.01 µM), respectively.
For the compound `O=[N+]([O-])c1ccc(/N=N/c2c3cccc(O)c3c(O)c3c(O)cccc23)c([N+](=O)[O-])c1`, the concentration for half-maximal inhibition (IC50) in [1] was 0.02 µg/mL (≈ 0.0476 µM); in test [9], 0.03 µg/mL (≈ 0.0714 µM); in test [10], 0.05 µg/mL (≈ 0.119 µM); in test [2] it was 0.02 µg/mL (≈ 0.0476 µM); in the test on MDA-MB-435, 0.02 µg/mL (≈ 0.0476 µM); in [11] it was 0.03 µg/mL (≈ 0.0714 µM). Besides, the IC50 in test [3] is 0.03 µg/mL (≈ 0.0714 µM); in test [4], 0.03 µg/mL (≈ 0.0714 µM); with Colon carcinoma cell [12] it was 0.03 µg/mL (≈ 0.0714 µM); in the test filed under Homo sapiens [13], 0.12 µg/mL (≈ 0.285 µM); in the test with Melanoma tumor cell line [6] it was “Not Active”.
As to `O=[N+]([O-])c1ccc(NN=C(c2ccc(O)cc2)c2ccc(O)cc2)c([N+](=O)[O-])c1` [SIVIFENE], the IC50 in test [10] was 5.4 µg/mL (≈ 13.7 µM); in the test with MDA-MB-435, 2.1 µg/mL (≈ 5.33 µM); in [3] it was 4 µg/mL (≈ 10.1 µM); in test [14] it was 12.6 µg/mL (≈ 32 µM); in [15] it was above 10 µg/mL; in test [16], above 10 µg/mL. Moreover, the half-maximal inhibitory concentration (IC50) came to 15.2 µg/mL (≈ 38.5 µM) in the test on Colon carcinoma cell [17]; 12.3 µg/mL (≈ 31.2 µM) in the test listed under Homo sapiens [18]; 4.9 µg/mL (≈ 12.4 µM) in the test filed under Homo sapiens [19]; 7 µg/mL (≈ 17.8 µM) in the test with Melanoma tumor cell line [20]; 9.1 µg/mL (≈ 23.1 µM) in test [7]; 1 µg/mL (≈ 2.54 µM) in [8]. Moreover, the IC50 in test [21] amounted to 3.5 µg/mL (≈ 8.88 µM).

The term IC50 denotes the concentration at which inhibition is half-maximal.
